Measurements taken from ChEMBL document CHEMBL3627597, “Synthesis of Fluorine-Containing Phosphodiesterase 10A (PDE10A) Inhibitors and the In Vivo Evaluation of F-18 Labeled PDE10A PET Tracers in Rodent and Nonhuman Primate” (J Med Chem, 2015).

How the values were obtained:
Rattus norvegicus [1] = assay: Biodistribution in Sprague-Dawley rat fat tissue at 1.48 to 2.22 MBq, iv measured at 5 mins by gamma counting analysis; format: ADME, organism-based, Adipose tissue; conditions: in vivo
Procedure, shortened: (§1)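 Male Sprague-Dawley rats (250 - 400 g), tail-vein injection of 1.48 - 2.22 MBq radiotracer under 2.5% isoflurane in oxygen; n=4 per time point, euthanized at 5, 30 and 60 min p.i. Brain regions obtained by gross dissection; peripheral tissues collected. Samples weighed, gamma-counted against a diluted-injectate standard; %ID/g calculated.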

Kidney [2] = assay: Biodistribution in Sprague-Dawley rat kidney at 1.48 to 2.22 MBq, iv measured at 30 mins by gamma counting analysis; format: ADME, organism-based; conditions: in vivo, 0.5 h; procedure, shortened: as §1
Rattus norvegicus [3] = assay: Biodistribution in Sprague-Dawley rat fat tissue at 1.48 to 2.22 MBq, iv measured at 60 mins by gamma counting analysis; format: ADME, organism-based, Adipose tissue; conditions: in vivo, 1 h; procedure, shortened: as §1
Brain [4] = assay: Biodistribution in Sprague-Dawley rat brain at 1.48 to 2.22 MBq, iv measured at 5 mins by gamma counting analysis; format: ADME, organism-based; conditions: in vivo; procedure, shortened: as §1
Brain [5] = assay: Biodistribution in Sprague-Dawley rat brain at 1.48 to 2.22 MBq, iv measured at 30 mins by gamma counting analysis; format: ADME, organism-based; conditions: in vivo, 0.5 h; procedure, shortened: as §1
Muscle tissue [6] = assay: Biodistribution in Sprague-Dawley rat muscle at 1.48 to 2.22 MBq, iv measured at 30 mins by gamma counting analysis; format: ADME, organism-based; conditions: in vivo, 0.5 h; procedure, shortened: as §1
Muscle tissue [7] = assay: Biodistribution in Sprague-Dawley rat muscle at 1.48 to 2.22 MBq, iv measured at 5 mins by gamma counting analysis; format: ADME, organism-based; conditions: in vivo; procedure, shortened: as §1
Liver [8] = assay: Biodistribution in Sprague-Dawley rat liver at 1.48 to 2.22 MBq, iv measured at 5 mins by gamma counting analysis; format: ADME, organism-based; conditions: in vivo; procedure, shortened: as §1
Blood [9] = assay: Biodistribution in Sprague-Dawley rat blood at 1.48 to 2.22 MBq, iv measured at 60 mins by gamma counting analysis; format: ADME, organism-based; conditions: in vivo, 1 h; procedure, shortened: as §1
Liver [10] = assay: Biodistribution in Sprague-Dawley rat liver at 1.48 to 2.22 MBq, iv measured at 30 mins by gamma counting analysis; format: ADME, organism-based; conditions: in vivo, 0.5 h; procedure, shortened: as §1
Bone [11] = assay: Biodistribution in Sprague-Dawley rat bone at 1.48 to 2.22 MBq, iv measured at 30 mins by gamma counting analysis; format: ADME, organism-based, Bone element; conditions: in vivo, 0.5 h; procedure, shortened: as §1
Bone [12] = assay: Biodistribution in Sprague-Dawley rat bone at 1.48 to 2.22 MBq, iv measured at 60 mins by gamma counting analysis; format: ADME, organism-based, Bone element; conditions: in vivo, 1 h; procedure, shortened: as §1
Liver [13] = assay: Biodistribution in Sprague-Dawley rat liver at 1.48 to 2.22 MBq, iv measured at 60 mins by gamma counting analysis; format: ADME, organism-based; conditions: in vivo, 1 h; procedure, shortened: as §1
Muscle tissue [14] = assay: Biodistribution in Sprague-Dawley rat muscle at 1.48 to 2.22 MBq, iv measured at 60 mins by gamma counting analysis; format: ADME, organism-based; conditions: in vivo, 1 h; procedure, shortened: as §1
Blood [15] = assay: Biodistribution in Sprague-Dawley rat blood at 1.48 to 2.22 MBq, iv measured at 30 mins by gamma counting analysis; format: ADME, organism-based; conditions: in vivo, 0.5 h; procedure, shortened: as §1
Rattus norvegicus [16] = assay: Biodistribution in Sprague-Dawley rat fat tissue at 1.48 to 2.22 MBq, iv measured at 30 mins by gamma counting analysis; format: ADME, organism-based, Adipose tissue; conditions: in vivo, 0.5 h; procedure, shortened: as §1
Kidney [17] = assay: Biodistribution in Sprague-Dawley rat kidney at 1.48 to 2.22 MBq, iv measured at 5 mins by gamma counting analysis; format: ADME, organism-based; conditions: in vivo; procedure, shortened: as §1
Striatum = assay: Biodistribution in Sprague-Dawley rat striatum at 1.48 to 2.22 MBq, iv measured at 30 mins by gamma counting analysis; format: ADME, organism-based; conditions: in vivo, 0.5 h; procedure, shortened: as §1
Bone [18] = assay: Biodistribution in Sprague-Dawley rat bone at 1.48 to 2.22 MBq, iv measured at 5 mins by gamma counting analysis; format: ADME, organism-based, Bone element; conditions: in vivo; procedure, shortened: as §1
Brain [19] = assay: Biodistribution in Sprague-Dawley rat brain at 1.48 to 2.22 MBq, iv measured at 60 mins by gamma counting analysis; format: ADME, organism-based; conditions: in vivo, 1 h; procedure, shortened: as §1
[20] = Ratio of drug level in striatum to cerebellum in Sprague-Dawley rat at 1.48 to 2.22 MBq, iv measured at 5 to 30 mins by gamma counting analysis; format: ADME, organism-based; conditions: in vivo
Procedure, shortened: (§2)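 Striatum, cerebellum and cortex obtained by gross dissection from Sprague-Dawley rats (250 - 400 g, n=4 per time point) after tail-vein injection of 1.48 - 2.22 MBq under isoflurane anesthesia. Tissues weighed and gamma-counted with an injectate standard to give %ID/g; ratios taken from striatal versus non-target uptake.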

Nucleic Acid = assay: Ratio of drug level in striatum to cortex in Sprague-Dawley rat at 1.48 to 2.22 MBq, iv measured at 5 to 30 mins by gamma counting analysis; format: ADME, organism-based; conditions: in vivo; procedure, shortened: as §2
Kidney [21] = assay: Biodistribution in Sprague-Dawley rat kidney at 1.48 to 2.22 MBq, iv measured at 60 mins by gamma counting analysis; format: ADME, organism-based; conditions: in vivo, 1 h; procedure, shortened: as §1
Blood [22] = assay: Biodistribution in Sprague-Dawley rat blood at 1.48 to 2.22 MBq, iv measured at 5 mins by gamma counting analysis; format: ADME, organism-based; conditions: in vivo; procedure, shortened: as §1

| Drug uptake (Rattus norvegicus [1]) [% ID/g] | Drug uptake (Kidney [2]) [% ID/g] | Drug uptake (Rattus norvegicus [3]) [% ID/g] | Drug uptake (Brain [4]) [% ID/g] | Drug uptake (Brain [5]) [% ID/g] | Drug uptake (Muscle tissue [6]) [% ID/g] | Drug uptake (Muscle tissue [7]) [% ID/g] | Drug uptake (Liver [8]) [% ID/g] | Drug uptake (Blood [9]) [% ID/g] | Drug uptake (Liver [10]) [% ID/g] | Drug uptake (Bone [11]) [% ID/g] | Drug uptake (Bone [12]) [% ID/g] | Drug uptake (Liver [13]) [% ID/g] | Drug uptake (Muscle tissue [14]) [% ID/g] | Drug uptake (Blood [15]) [% ID/g] | Drug uptake (Rattus norvegicus [16]) [% ID/g] | Drug uptake (Kidney [17]) [% ID/g] | Drug uptake (Striatum) | Drug uptake (Bone [18]) [% ID/g] | Drug uptake (Brain [19]) [% ID/g] | Structure (SMILES) | other results |
| --- | --- | --- | --- | --- | --- | --- | --- | --- | --- | --- | --- | --- | --- | --- | --- | --- | --- | --- | --- | --- | --- |
| 0.343 | 1.351 | 0.222 | 0.128 | 0.094 | 0.174 | 0.227 | 10.16 | 0.201 | 4.01 | 4.055 | 5.62 | 3.1 | 0.107 | 0.416 | 0.352 | 1.799 | Active | 0.421 | 0.069 | Cn1cc(-c2ccncc2)c(-c2ccc(OCc3cc(C[18F])c4ccccc4n3)cc2)n1 | Ratio [20]: > 2; Ratio (Nucleic Acid): > 2; Drug uptake (Kidney [21]): 0.573 % ID/g; Drug uptake (Blood [22]): 0.471 % ID/g |
| 0.139 | 0.632 | 0.066 | 0.213 | 0.353 | 0.265 | 0.155 | 3.99 | 0.401 | 0.987 | 0.17 | 0.337 | 0.554 | 0.228 | 0.424 | 0.139 | 0.981 | Active | 0.133 | 0.343 | Cn1cc(-c2ccncc2)c(-c2ccc(OCc3cc(COCC[18F])c4ccccc4n3)cc2)n1 | Drug uptake (Kidney [21]): 0.485 % ID/g; Drug uptake (Blood [22]): 0.44 % ID/g |
| 0.22 | 1.364 | 0.368 | 0.114 | 0.046 | 0.178 | 0.223 | 9.99 | 0.345 | 5.67 | 1.418 | 2.037 | 6.79 | 0.103 | 0.345 | 0.491 | 2.471 | Active | 0.222 | 0.026 | Cn1cc(-c2ccncc2)c(-c2ccc(OCc3cc(CCC[18F])c4ccccc4n3)cc2)n1 | Ratio [20]: > 2; Ratio (Nucleic Acid): > 2; Drug uptake (Kidney [21]): 1.216 % ID/g; Drug uptake (Blood [22]): 0.459 % ID/g |
| 0.404 | 1.034 | 0.477 | 0.41 | 0.191 | 0.236 | 0.339 | 6.87 | 0.15 | 3 | 4.035 | 6.3 | 1.6 | 0.092 | 0.376 | 0.576 | 1.887 | Active | 0.522 | 0.125 | Cn1cc(-c2ccncc2)c(-c2ccc(OCc3cc([18F])c4ccccc4n3)cc2)n1 | Ratio [20]: > 2; Ratio (Nucleic Acid): > 2; Drug uptake (Kidney [21]): 0.533 % ID/g; Drug uptake (Blood [22]): 0.353 % ID/g |
| 0.225 | 1.793 | 0.123 | 0.353 | 0.509 | 0.488 | 0.419 | 4.74 | 0.646 | 1.53 | 0.441 | 0.49 | 0.527 | 0.379 | 0.771 | 0.254 | 5.969 | Active | 0.487 | 0.421 | Cn1cc(-c2ccncc2)c(-c2ccc(OCc3cc(OCCOCCOCC[18F])c4ccccc4n3)cc2)n1 | Drug uptake (Kidney [21]): 1.037 % ID/g; Drug uptake (Blood [22]): 0.699 % ID/g |
